Experimental data published in ChEMBL document CHEMBL1143493, “Synthesis of 2-[3,5-substituted pyrazol-1-yl]-4,6-trisubstituted triazine derivatives as antimalarial agents” (2005).
Values after ≈ are worked out from the molar mass of the structure shown.

The compounds below were run on Plasmodium falciparum (assay: Minimum inhibitory concentration against Plasmodium falciparum NF-54 after 40 hrs).
Format: functional
Method in brief: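 Rieckmann-type microassay. NF-54 is kept in RPMI-1640 with 25 mM Hepes, 1% D-glucose, 0.23% NaHCO3 and 10% heat-inactivated human serum, then synchronized to ring stage with 5% D-sorbitol. Ring-stage parasites at about 1% parasitemia and 3% hematocrit are exposed in duplicate to […] for 36–40 h at 37 °C in a candle jar. Maturation is read on Giemsa smears. MIC is the concentration that completely blocks schizont maturation.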

Row | SMILES | MIC [µg/mL]
1 | COc1cc(-c2cc(SC)n(-c3nc(N4CCOCC4)nc(N4CCOCC4)n3)n2)cc(OC)c1OC | > 50
2 | COc1cc(-c2cc(SC)n(-c3nc(N4CCN(Cc5ccccc5)CC4)nc(N4CCN(Cc5ccccc5)CC4)n3)n2)cc(OC)c1OC | 50 (≈ 70.6 µM)
3 | COc1ccc(-c2cc(SC)n(-c3nc(N4CCCCC4)nc(N4CCCCC4)n3)n2)cc1OC | 10 (≈ 20.2 µM)
4 | COc1ccc(-c2cc(SC)n(-c3nc(N4CCc5ccccc5C4)nc(N4CCc5ccccc5C4)n3)n2)cc1OC | 50 (≈ 84.5 µM)
5 | COc1ccc(-c2cc(SC)n(-c3nc(NC4CCCCC4)nc(NC4CCCCC4)n3)n2)cc1OC | 50 (≈ 95.5 µM)
6 | COc1ccc(-c2cc(SC)n(-c3nc(N4CCN(Cc5ccccc5)CC4)nc(N4CCN(Cc5ccccc5)CC4)n3)n2)cc1OC | 2 (≈ 2.95 µM)
7 | COc1cc(-c2cc(SC)n(-c3nc(NCc4ccccc4)nc(NCc4ccccc4)n3)n2)cc(OC)c1OC | 2 (≈ 3.51 µM)
8 | COc1cc(-c2cc(SC)n(-c3nc(N4CCN(c5ccccc5)CC4)nc(N4CCN(c5ccccc5)CC4)n3)n2)cc(OC)c1OC | 50 (≈ 73.5 µM)
9 | COc1ccc(-c2cc(SC)n(-c3nc(N4CCOCC4)nc(N4CCOCC4)n3)n2)cc1OC | 10 (≈ 20 µM)
10 | COc1cc(-c2cc(SC)n(-c3nc(NC4CCCCC4)nc(NC4CCCCC4)n3)n2)cc(OC)c1OC | 2 (≈ 3.61 µM)
11 | COc1cc(-c2cc(SC)n(-c3nc(NCCCN4CCOCC4)nc(NCCCN4CCOCC4)n3)n2)cc(OC)c1OC | 10 (≈ 15.5 µM)
12 | COc1ccccc1CN1CCN(c2nc(N3CCN(Cc4ccccc4OC)CC3)nc(-n3nc(-c4cc(OC)c(OC)c(OC)c4)cc3SC)n2)CC1 | 50 (≈ 65.1 µM)
13 | COc1ccc(-c2cc(SC)n(-c3nc(NCc4ccccc4)nc(NCc4ccccc4)n3)n2)cc1OC | > 50
14 | CC1(C)N=C(N)N=C(N)N1c1ccc(Cl)cc1 [CYCLOGUANIL] | 64 (≈ 254 µM)
15 | COc1cc(-c2cc(SC)n(-c3nc(NCCN4CCOCC4)nc(NCCN4CCOCC4)n3)n2)cc(OC)c1OC | 1 (≈ 1.62 µM)
16 | COc1ccccc1CN1CCN(c2nc(N3CCN(Cc4ccccc4OC)CC3)nc(-n3nc(-c4ccc(OC)c(OC)c4)cc3SC)n2)CC1 | 50 (≈ 67.8 µM)
17 | COc1cc(-c2cc(SC)n(-c3nc(N4CCCCC4)nc(N4CCCCC4)n3)n2)cc(OC)c1OC | > 50
18 | COc1ccc(-c2cc(SC)n(-c3nc(Nc4ccccc4C)nc(Nc4ccccc4C)n3)n2)cc1OC | 10 (≈ 18.5 µM)
19 | COc1ccc(-c2cc(SC)n(-c3nc(NCCCN4CCOCC4)nc(NCCCN4CCOCC4)n3)n2)cc1OC | 10 (≈ 16.3 µM)
20 | COc1ccc(-c2cc(SC)n(-c3nc(N4CCN(c5ccccc5)CC4)nc(N4CCN(c5ccccc5)CC4)n3)n2)cc1OC | 10 (≈ 15.4 µM)
21 | COc1cc(-c2cc(SC)n(-c3nc(N4CCc5ccccc5C4)nc(N4CCc5ccccc5C4)n3)n2)cc(OC)c1OC | > 50
22 | COc1cc(-c2cc(SC)n(-c3nc(Nc4ccccc4C)nc(Nc4ccccc4C)n3)n2)cc(OC)c1OC | 1 (≈ 1.76 µM)
23 | COc1ccc(-c2cc(SC)n(-c3nc(NCCN4CCOCC4)nc(NCCN4CCOCC4)n3)n2)cc1OC | 2 (≈ 3.41 µM)
